Assay results: PMC5378272 (Cancer Science, 2017)
One block for each compound: values may come before it.

Assays:
Molt‐4 cells [1] = experiment: Cell cycle analysis by flow cytometry; format: cell-based, human; settings: Molt‐4, 3 μM, 24 h; control group 14.9%
Aurora B = experiment: Western blotting of p‐H3; format: cell-based, human; settings: Molt‐4 cells, 24 h, western blot, concentrations up to 6 μM
COLO‐320 tumor = experiment: COLO‐320 xenograft in SCID mice, tumor tissue analysis; format: in vivo; settings: oral 2.5 or 20 mg/kg/day, 12 days
Procedure, shortened: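 COLO-320 cells implanted s.c. in SCID mice; established tumors dosed orally once daily for 12 days at 2.5 or 20 mg/kg/day, with compound suspended in 0.5% (w/v) CMC-Na. Half of each tumor went to histone extraction and western blot for p-H3 (Ser10) vs total H3, with normal colon as comparator. The other half was formalin-fixed and paraffin-embedded for IHC (CD34, p-H3 Ser10, Ki67).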

HCT‐8 = experiment: Tumor xenograft model; format: in vivo, BALB/c athymic mice; settings: HCT‐8 xenograft, oral once daily
Procedure, shortened: (§1)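 Subjects were 6-week-old female BALB/c athymic mice. Tumour cells in 200 μL serum-free medium were implanted s.c. At 100–150 mm³, mice were randomised (n = 8/group) and dosed by oral gavage once daily with test compound in 0.5% CMC‐Na, sunitinib or vehicle. Doses were 2.5–20 mg/kg for HCT‐8 and SMMC‐7721, and 5–40 mg/kg for A549. Volumes were measured every 3–4 days over 33 or 43 days. Percent TGI at last treatment was computed versus vehicle.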

PLK1 = PLK1 (Homo sapiens, UniProt P53350); experiment: Kinase inhibition assay; settings: Biochemical IC50, cell-free
PLK1, sequence (P53350 whole entry): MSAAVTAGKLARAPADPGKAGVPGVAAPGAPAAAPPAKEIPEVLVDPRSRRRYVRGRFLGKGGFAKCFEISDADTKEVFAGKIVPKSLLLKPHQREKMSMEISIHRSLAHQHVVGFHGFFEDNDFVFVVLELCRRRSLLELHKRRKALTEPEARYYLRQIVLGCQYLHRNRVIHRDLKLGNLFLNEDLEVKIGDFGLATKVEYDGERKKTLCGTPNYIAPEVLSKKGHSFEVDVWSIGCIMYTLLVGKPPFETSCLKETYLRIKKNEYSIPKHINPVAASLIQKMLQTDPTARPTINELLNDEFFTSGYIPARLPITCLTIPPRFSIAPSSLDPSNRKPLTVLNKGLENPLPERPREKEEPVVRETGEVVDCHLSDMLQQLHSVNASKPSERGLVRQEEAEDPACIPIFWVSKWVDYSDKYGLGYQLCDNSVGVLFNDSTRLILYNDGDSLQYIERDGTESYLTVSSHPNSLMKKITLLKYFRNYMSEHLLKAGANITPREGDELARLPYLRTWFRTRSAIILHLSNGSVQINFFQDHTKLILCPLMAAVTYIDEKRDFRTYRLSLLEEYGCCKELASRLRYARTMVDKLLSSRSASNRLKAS

VEGFR2 = VEGFR2 (Homo sapiens, UniProt P35968); experiment: Western blotting of VEGF-stimulated VEGFR2 phosphorylation in HUVEC; format: cell-based; settings: 1 h pre-treatment, VEGF 100 ng/mL 15 min, western blot
VEGFR2, sequence (P35968 20-1356): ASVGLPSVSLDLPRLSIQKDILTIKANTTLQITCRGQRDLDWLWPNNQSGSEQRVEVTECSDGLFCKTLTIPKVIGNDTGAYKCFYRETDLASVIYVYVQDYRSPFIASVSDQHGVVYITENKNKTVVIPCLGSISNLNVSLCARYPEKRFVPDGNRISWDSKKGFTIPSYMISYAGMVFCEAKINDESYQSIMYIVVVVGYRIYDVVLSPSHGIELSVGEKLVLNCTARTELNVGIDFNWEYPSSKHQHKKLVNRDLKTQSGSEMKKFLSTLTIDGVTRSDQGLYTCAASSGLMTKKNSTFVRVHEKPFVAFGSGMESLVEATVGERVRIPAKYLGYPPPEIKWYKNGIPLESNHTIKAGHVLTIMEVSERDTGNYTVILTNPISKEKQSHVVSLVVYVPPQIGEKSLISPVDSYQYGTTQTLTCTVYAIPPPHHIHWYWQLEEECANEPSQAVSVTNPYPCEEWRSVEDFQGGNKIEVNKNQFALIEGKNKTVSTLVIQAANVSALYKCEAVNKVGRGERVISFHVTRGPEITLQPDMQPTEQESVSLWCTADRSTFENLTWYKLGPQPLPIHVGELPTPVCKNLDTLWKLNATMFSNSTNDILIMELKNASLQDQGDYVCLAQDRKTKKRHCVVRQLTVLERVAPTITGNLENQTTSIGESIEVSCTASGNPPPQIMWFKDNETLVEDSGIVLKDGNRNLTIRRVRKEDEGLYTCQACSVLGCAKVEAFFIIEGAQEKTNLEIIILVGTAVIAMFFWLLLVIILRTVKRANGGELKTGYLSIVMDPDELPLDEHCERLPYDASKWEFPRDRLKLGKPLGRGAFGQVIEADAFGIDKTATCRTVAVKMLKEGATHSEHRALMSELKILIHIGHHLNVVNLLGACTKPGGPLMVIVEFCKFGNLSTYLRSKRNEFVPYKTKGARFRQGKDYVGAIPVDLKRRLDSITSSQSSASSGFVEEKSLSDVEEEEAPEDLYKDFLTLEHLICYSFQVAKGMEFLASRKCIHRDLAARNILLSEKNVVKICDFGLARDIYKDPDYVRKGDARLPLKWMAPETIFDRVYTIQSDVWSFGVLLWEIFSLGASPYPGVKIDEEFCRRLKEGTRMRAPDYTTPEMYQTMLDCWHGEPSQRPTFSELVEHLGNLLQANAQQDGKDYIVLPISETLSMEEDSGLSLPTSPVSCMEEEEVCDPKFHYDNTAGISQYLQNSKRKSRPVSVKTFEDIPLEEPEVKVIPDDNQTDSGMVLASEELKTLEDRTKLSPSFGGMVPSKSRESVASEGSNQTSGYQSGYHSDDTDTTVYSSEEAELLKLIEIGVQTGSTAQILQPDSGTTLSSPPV
Procedure, shortened: (§2)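 Cells (1.5 × 10⁶) were seeded for 24 h, then serum-starved overnight. They were pretreated 1 h with test compound and stimulated with 100 ng/mL ligand for 15 min: rhM‐CSF for CSF‐1R‐transfected 293A (DMEM, 10% FBS) and VEGF165 for HUVEC. Whole-cell lysates were immunoblotted for phospho-CSF1R or phospho-VEGFR2, with total receptor and β‐actin as internal controls.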

[2] = test system: human blood‐derived monocytes; settings: M‐CSF 100 ng/mL, 6 days, 0.3 μM
DDR2 = biological target: T1, DDR2 (Homo sapiens, UniProt Q16832); experiment: Kinase inhibition assay; settings: Biochemical IC50, cell-free
T1 sequence (Q16832 22-855): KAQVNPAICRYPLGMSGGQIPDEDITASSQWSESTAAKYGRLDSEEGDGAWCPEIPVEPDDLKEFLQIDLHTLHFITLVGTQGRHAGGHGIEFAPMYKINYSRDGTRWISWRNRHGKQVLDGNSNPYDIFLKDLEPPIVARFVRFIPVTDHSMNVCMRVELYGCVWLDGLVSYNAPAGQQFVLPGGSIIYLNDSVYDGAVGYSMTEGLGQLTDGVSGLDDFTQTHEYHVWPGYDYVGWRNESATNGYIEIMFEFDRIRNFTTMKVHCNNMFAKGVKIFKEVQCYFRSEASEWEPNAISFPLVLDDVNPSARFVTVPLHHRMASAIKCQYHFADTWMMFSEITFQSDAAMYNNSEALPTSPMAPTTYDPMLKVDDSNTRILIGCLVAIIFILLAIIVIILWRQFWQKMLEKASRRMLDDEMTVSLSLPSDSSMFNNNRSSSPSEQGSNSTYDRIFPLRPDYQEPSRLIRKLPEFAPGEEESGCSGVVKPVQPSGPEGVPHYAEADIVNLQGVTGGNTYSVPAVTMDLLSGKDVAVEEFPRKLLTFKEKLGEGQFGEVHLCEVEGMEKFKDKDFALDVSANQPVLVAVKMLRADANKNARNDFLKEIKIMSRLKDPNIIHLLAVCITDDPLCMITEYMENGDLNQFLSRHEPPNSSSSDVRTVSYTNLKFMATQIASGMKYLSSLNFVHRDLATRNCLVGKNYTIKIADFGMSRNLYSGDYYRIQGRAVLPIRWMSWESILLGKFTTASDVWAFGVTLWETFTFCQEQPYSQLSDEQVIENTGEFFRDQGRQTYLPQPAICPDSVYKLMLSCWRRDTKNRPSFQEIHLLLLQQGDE

SMMC‐7721 = experiment: Tumor xenograft model; format: in vivo, BALB/c athymic mice; settings: SMMC‐7721 xenograft, oral once daily
Procedure, shortened: as §1

c‐RAF = c‐RAF (Homo sapiens, UniProt P04049, Y340D/Y341D); experiment: Kinase inhibition assay; settings: Biochemical IC50, cell-free
c‐RAF, sequence (P04049 306-648 Y340D/Y341D limits assumed): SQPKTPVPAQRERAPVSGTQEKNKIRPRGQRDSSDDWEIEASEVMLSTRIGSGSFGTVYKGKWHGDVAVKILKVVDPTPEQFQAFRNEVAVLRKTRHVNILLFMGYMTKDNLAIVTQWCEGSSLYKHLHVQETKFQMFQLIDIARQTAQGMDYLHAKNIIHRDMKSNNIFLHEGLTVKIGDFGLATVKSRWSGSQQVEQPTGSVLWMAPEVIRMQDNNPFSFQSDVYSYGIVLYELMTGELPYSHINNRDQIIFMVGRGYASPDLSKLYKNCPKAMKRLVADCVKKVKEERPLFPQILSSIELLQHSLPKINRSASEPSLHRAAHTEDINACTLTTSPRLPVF

PLK3 = PLK3 (Homo sapiens, UniProt Q9H4B4); experiment: Kinase inhibition assay; settings: Biochemical IC50, cell-free
PLK3, sequence (Q9H4B4 whole entry): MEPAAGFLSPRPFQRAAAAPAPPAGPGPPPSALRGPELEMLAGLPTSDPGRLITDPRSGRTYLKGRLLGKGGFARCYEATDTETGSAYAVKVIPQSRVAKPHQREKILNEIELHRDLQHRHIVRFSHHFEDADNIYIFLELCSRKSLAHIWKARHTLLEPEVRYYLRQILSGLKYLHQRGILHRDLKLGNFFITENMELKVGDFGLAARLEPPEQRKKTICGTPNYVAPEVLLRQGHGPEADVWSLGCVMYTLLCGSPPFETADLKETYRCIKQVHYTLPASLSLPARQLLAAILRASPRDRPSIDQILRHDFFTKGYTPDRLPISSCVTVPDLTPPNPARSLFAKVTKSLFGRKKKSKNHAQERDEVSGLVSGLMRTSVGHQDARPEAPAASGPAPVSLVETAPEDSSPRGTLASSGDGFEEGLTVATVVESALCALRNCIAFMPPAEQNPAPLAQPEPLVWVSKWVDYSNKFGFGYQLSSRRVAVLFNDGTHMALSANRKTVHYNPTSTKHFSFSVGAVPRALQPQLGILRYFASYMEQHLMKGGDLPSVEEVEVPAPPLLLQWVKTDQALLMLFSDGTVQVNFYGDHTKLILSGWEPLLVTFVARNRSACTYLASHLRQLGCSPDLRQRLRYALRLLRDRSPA

CSF‐1R = CSF‐1R (Homo sapiens, UniProt P07333); format: cell-based; settings: CSF‐1R‐transfected 293A cells, M‐CSF 100 ng/mL, western blot
CSF‐1R, sequence (P07333 20-972): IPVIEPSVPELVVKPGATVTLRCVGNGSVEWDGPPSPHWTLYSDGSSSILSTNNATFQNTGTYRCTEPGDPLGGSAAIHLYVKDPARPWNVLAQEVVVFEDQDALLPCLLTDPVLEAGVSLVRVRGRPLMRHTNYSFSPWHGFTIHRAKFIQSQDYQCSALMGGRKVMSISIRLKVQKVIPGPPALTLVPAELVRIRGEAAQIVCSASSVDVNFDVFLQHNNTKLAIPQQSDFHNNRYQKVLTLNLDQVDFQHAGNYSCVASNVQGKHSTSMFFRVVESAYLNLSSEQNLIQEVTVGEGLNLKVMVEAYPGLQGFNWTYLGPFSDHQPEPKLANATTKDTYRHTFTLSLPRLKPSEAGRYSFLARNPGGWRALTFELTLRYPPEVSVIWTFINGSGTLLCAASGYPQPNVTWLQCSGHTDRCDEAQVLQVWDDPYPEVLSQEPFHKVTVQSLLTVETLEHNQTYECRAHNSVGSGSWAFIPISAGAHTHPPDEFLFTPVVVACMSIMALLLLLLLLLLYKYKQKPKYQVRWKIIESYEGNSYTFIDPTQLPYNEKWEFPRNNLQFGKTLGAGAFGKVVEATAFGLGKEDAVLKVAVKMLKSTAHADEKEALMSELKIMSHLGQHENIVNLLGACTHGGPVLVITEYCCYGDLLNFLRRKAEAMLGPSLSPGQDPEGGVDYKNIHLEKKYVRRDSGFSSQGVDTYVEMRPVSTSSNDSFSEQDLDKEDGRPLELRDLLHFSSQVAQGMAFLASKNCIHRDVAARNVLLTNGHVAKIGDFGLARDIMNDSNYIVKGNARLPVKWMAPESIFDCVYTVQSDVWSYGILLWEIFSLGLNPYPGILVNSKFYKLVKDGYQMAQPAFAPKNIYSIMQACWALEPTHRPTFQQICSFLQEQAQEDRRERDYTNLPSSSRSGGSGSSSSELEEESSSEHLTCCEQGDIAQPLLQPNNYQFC
Procedure, shortened: as §2

Molt‐4 cells [3] = experiment: Growth inhibition of tumor cells; format: cell-based; settings: Homo sapiens, MOLT-4, 120 h, read-out: GI50, growth inhibition
Colo‐320 cells = experiment: Growth inhibition of tumor cells; format: cell-based; settings: Homo sapiens, COLO 320, 120 h, read-out: GI50, growth inhibition
4T1 breast cancer cells = experiment: 4T1 breast cancer model in BALB/c mice, tumor tissue immunohistochemistry; format: in vivo
A549 = experiment: Tumor xenograft model; format: in vivo, BALB/c athymic mice; settings: oral once daily, 5 to 40 mg/kg
Procedure, shortened: as §1

MGC‐803 = experiment: Tumor xenograft model; format: in vivo, BALB/c athymic mice; settings: MGC‐803 xenograft; for tumor growth: oral once daily
HUVEC = experiment: Tube formation assay; format: cell-based, human; settings: HUVEC on Matrigel, 1.5 or 5 μM, 24 h, vs control
Procedure, shortened: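 HUVEC were maintained in endothelial cell medium with 5% FBS, heparin (50 μg/mL) and ECGS (50 μg/mL). Matrigel was polymerised 45 min at 37°C. 4 × 10⁴ cells in complete medium were seeded onto it with vehicle or test compound and incubated 24 h. Networks were imaged by light microscopy and scored as mean loops per field and total branch length (pixels). Results are mean ± SD of five experiments; t-test versus vehicle.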

[4] = immunohistochemistry, vs vehicle

SMILES: CNC(=O)c1cc(Oc2ccc(NC(=O)Nc3ccc(Cl)c(C(F)(F)F)c3)cc2)ccn1 [sorafenib]
cells in G2/M phase (of cell cycle phases) (Molt‐4 cells [1]): 13.3%

SMILES: CCN(CC)CCNC(=O)c1c(C)[nH]c(/C=C2\C(=O)Nc3ccc(F)cc32)c1C [sunitinib, reference compound]
cells in G2/M phase (of cell cycle phases) (Molt‐4 cells [1]): 20.4%
level of p‐H3 (Ser10‐phosphorylated histone 3) (Aurora B): little inhibitory activity

IC50 (PLK1): 100 to 500 nM
ligand‐stimulated VEGFR2 tyrosine phosphorylation (VEGFR2): concentration‐dependent inhibition
IC50 (DDR2): 100 to 500 nM
IC50 (c‐RAF): 100 to 500 nM
IC50 (PLK3): 100 to 500 nM
CSF‐1R phosphorylation induced by M‐CSF (CSF‐1R): concentration‐dependent inhibition
GI50 (Molt‐4 cells [3]): 2140 nM
GI50 (Colo‐320 cells): 840 nM
SMILES: COc1ccc2c(Oc3ccc4c(C(=O)Nc5ccccc5N)cccc4c3)ccnc2c1 [CS2164, N‐(2‐aminophenyl)‐6‐[(7‐methoxy‐4‐quinolinyl)oxy]‐1‐naphthalenecarboxamide]
vascularization in tumor tissues (COLO‐320 tumor): decreased vascularization
CD34 staining in tumor tissues (COLO‐320 tumor; immunohistochemistry): remarkably reduced
tissue Ki67 staining (COLO‐320 tumor; [4]): substantial dose‐dependent decrease
tissue p‐H3 staining (COLO‐320 tumor; [4]): substantial dose‐dependent decrease
p‐H3 levels in tumor tissue by western blotting (COLO‐320 tumor; only tumor tissue, not normal colonic tissue): reduced p‐H3 levels
50% tumor growth inhibition (TGI50) dose (HCT‐8): 2.5 mg/kg
cells in G2/M phase (of cell cycle phases) (Molt‐4 cells [1]): 59.5%
level of p‐H3 (Ser10‐phosphorylated histone 3) (Aurora B): substantial reduction
M‐CSF induced differentiation and proliferation of monocytes [2]: almost complete inhibition
50% tumor growth inhibition (TGI50) dose (SMMC‐7721): 2.5 mg/kg
tissue CD11b^+ macrophage infiltration (4T1 breast cancer cells; oral 20 mg/kg daily, day 12, immunohistochemistry): decreased
CSF‐1R^+ cells in tumor tissue (4T1 breast cancer cells; oral 2.5 or 20 mg/kg/day, 12 days, immunohistochemistry): dramatic reduction
TGI50 dose (A549): around 5 mg/kg
efficacy compared with sunitinib at 40 mg/kg (MGC‐803; CS2164 at 5 mg/kg oral daily): comparable
tumor growth (MGC‐803; 1 mg/kg): started to demonstrate tumor growth inhibition
tumor growth (MGC‐803; 5 mg/kg): near complete inhibition
number of loops of tubular network structures (HUVEC): significant reductions
total branch lengths of tubular network structures (HUVEC): significant reductions
